Tests used:
[1] = biological target: Prothrombin (Homo sapiens, UniProt P00734); test: Inhibition of human coagulation factor II
Outline: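 Human thrombin, final 1 nM, in 0.05 M Tris, 0.15 M NaCl, 0.1% PEG-8000, pH 7.5, room temperature. Inhibitor preincubated with enzyme 30 min, then reaction started with Pefachrome TH (50 µM final). p-Nitroanilide release read continuously at 405 nm for 5 min, under 10% substrate consumed. IC50 taken from initial velocities; apparent Ki by Cheng-Prusoff, assuming competitive inhibition.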

[2] = biological target: Coagulation factor X (Homo sapiens, UniProt P00742); test: Inhibition of human coagulation factor Xa
[3] = biological target: Tissue factor (Homo sapiens) (UniProt P13726); test: (§1) Activated partial thromboplastin time measured; type: functional
Outline: (§2)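 Citrated human, dog (mongrel) and rat (Sprague-Dawley) plasma, freshly thawed, mixed 1:1 with compound dilutions. Clotting started on an automatic coagulation timer with actin-activated cephaloplastin reagent and 0.035 M CaCl2. Value is the concentration that doubles plasma clotting time.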

[4] = as §1; type: ADME; outline: as §2

Coagulation factor X, sequence (P00742 41-179 limits assumed): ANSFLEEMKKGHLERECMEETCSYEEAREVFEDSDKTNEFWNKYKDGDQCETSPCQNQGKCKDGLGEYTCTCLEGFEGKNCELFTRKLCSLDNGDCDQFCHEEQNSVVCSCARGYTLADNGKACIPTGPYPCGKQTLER
Coagulation factor X, sequence (P00742 235-488 limits assumed): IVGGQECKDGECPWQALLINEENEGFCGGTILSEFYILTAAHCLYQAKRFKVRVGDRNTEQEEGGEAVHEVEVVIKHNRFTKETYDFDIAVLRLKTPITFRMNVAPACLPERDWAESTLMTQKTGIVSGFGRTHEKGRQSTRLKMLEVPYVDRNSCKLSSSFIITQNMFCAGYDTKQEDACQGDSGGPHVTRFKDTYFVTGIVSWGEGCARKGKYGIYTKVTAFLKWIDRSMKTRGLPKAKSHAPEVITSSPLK
Tissue factor (Homo sapiens), sequence (P13726 whole entry): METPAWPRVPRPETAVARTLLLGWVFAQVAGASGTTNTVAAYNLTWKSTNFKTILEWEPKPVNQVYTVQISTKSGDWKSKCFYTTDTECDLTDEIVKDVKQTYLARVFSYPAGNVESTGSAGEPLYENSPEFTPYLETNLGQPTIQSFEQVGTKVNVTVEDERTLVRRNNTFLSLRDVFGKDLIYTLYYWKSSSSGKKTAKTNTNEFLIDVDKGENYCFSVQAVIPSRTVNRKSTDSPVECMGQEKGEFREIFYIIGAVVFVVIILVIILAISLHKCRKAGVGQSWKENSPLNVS

Structure (SMILES)	Ki [1] [nM]	Ki [2] [nM]	APTT [3] [µM]	APTT [4] [µM]
N=C(N)c1ccc(O)c(CN2CC[C@H](NS(=O)(=O)c3ccc(-c4cccnc4)s3)C2=O)c1	2800	2	0.32	–
N=C(N)c1cccc(CN2CC[C@H](NS(=O)(=O)c3ccc(-c4ccncc4)s3)C2=O)c1	3000	–	–	–
Cn1ccnc1-c1ccc(S(=O)(=O)N[C@H]2CCN(Cc3cccc(C(=N)N)c3)C2=O)cc1	> 4000	2600	–	–
COc1ccc2ccc(S(=O)(=O)N(C)[C@H]3CCN(Cc4cc(C(=N)N)ccc4NC(C)=O)C3=O)cc2c1	> 4000	919	–	–
N=C(N)c1cccc(CN2CC[C@H](NS(=O)(=O)c3ccc(-c4ccon4)s3)C2=O)c1	> 4000	49	–	–
N=C(N)c1ccc(F)c(CN2CC[C@H](NS(=O)(=O)c3ccc(-c4cccnc4)s3)C2=O)c1	4000	130	–	–
C[n+]1ccc(-c2ccc(S(=O)(=O)N[C@H]3CCN(Cc4cccc(C(=N)N)c4)C3=O)cc2)cc1	> 4000	130	–	–
N=C(N)c1cccc(CN2CC[C@H](NS(=O)(=O)c3ccc(-c4cc[n+]([O-])cc4)cc3)C2=O)c1	> 4000	330	–	–
COc1ccc2ccc(S(=O)(=O)N[C@H]3CCN(Cc4cc(C(=N)N)ccc4N)C3=O)cc2c1	278	6	–	–
N=C(N)c1ccc(N)c(CN2CC[C@H](NS(=O)(=O)c3ccc(-c4ccon4)s3)C2=O)c1	2230	7	–	–
N=C(N)c1ccc(O)c(CN2CC[C@H](NS(=O)(=O)c3ccc(-c4ccon4)s3)C2=O)c1	2220	3	–	–
N=C(N)c1cccc(CN2CC[C@H](NS(=O)(=O)c3ccc(-c4ccccc4)cc3)C2=O)c1	> 4000	160	–	–
COc1ccc2ccc(S(=O)(=O)N(C)[C@H]3CCN(Cc4csc(C(=N)N)c4)C3=O)cc2c1	–	–	–	1.5
N=C(N)c1cccc(CN2CC[C@H](NS(=O)(=O)c3ccc(-c4cccnc4)cc3)C2=O)c1	1960	210	–	–
COc1ccc2ccc(S(=O)(=O)N[C@H]3CCN(Cc4ccc(O)c(C(=N)N)c4)C3=O)cc2c1	> 4000	983	–	–
COc1ccc2ccc(S(=O)(=O)N[C@H]3CCN(Cc4cccc(C(=N)N)c4)C3=O)cc2c1	1430	–	–	–
COc1ccc2ccc(S(=O)(=O)N[C@H]3CCN(Cc4cc(N)cc(C(=N)N)c4)C3=O)cc2c1	> 4000	1200	–	–
COc1ccc2ccc(S(=O)(=O)N[C@H]3CCN(Cc4cc(C(=N)N)ccc4O)C3=O)cc2c1	206	3	–	–
N=C(N)c1cccc(CN2CC[C@H](NS(=O)(=O)c3ccc(-c4ccncc4)cc3)C2=O)c1	> 4000	130	–	–
COc1ccc2ccc(S(=O)(=O)N(C)[C@H]3CCN(Cc4cc(C(=N)N)ccc4N)C3=O)cc2c1	201	4	–	–
COc1nccc(-c2ccc(S(=O)(=O)N[C@H]3CCN(Cc4cccc(C(=N)N)c4)C3=O)s2)n1	> 4000	150	–	–
N=C(N)c1ccc(N)c(CN2CC[C@H](NS(=O)(=O)c3ccc(-c4cccnc4)s3)C2=O)c1	2600	6	–	–
COc1ccc2ccc(S(=O)(=O)N(C)[C@H]3CCN(Cc4cccc(C(=N)N)c4)C3=O)cc2c1	1050	–	–	–
N=C(N)c1cccc(CN2CC[C@H](NS(=O)(=O)c3ccc(-c4cccnc4)s3)C2=O)c1	> 4000	41	–	–
N=C(N)c1cccc(CN2CC[C@H](NS(=O)(=O)c3ccc(-c4ccccn4)cc3)C2=O)c1	4000	150	–	–
N=C(N)c1cccc(CN2CC[C@H](NS(=O)(=O)c3ccc(-c4ccccn4)s3)C2=O)c1	> 4000	140	–	–
COC(=O)COc1ccc(C(=N)N)cc1CN1CC[C@H](NS(=O)(=O)c2ccc3ccc(OC)cc3c2)C1=O	263	8	–	–
COc1ccc2ccc(S(=O)(=O)N[C@H]3CCN(Cc4cc(C(=N)N)ccc4OCC(=O)O)C3=O)cc2c1	> 4000	1300	–	–

Source: ChEMBL document CHEMBL1132374, “Sulfonamidopyrrolidinone factor Xa inhibitors: potency and selectivity enhancements via P-1 and P-4 optimization” (J Med Chem, 1999)
